Measured values: ChEMBL document CHEMBL1649438, “Activities of ceftobiprole and other cephalosporins against extracellular and intracellular (THP-1 macrophages and keratinocytes) forms of methicillin-susceptible and methicillin-resistant Staphylococcus aureus” (Antimicrob Agents Chemother, 2009)
Values after ≈ are worked out from the molar mass of the structure shown.

What was measured:
Staphylococcus aureus [1] = test: Ratio of MIC for beta-lactamase-negative methicillin-susceptible Staphylococcus aureus ATCC 25923 by microdilution method at pH 7.4 to ratio of MIC for beta-lactamase-negative methicillin-susceptible Staphylococcus aureus ATCC 25923 by microdilution method at pH 5.5; assay type: functional
Method in brief: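 MICs were measured by broth microdilution, with the broth adjusted to pH 7.4 or pH 5.5 before inoculation. pH was confirmed at the end of the assay to within ±0.1 unit. The value is the fold decrease in MIC between pH 7.4 and pH 5.5.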

Staphylococcus aureus [2] = test: Bacteriostatic activity against methicillin-resistant Staphylococcus aureus ATCC 33591 infected in human keratinocytes assessed as change in bacterial count after 24 hrs; assay type: functional
Method in brief: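 Primary human skin keratinocytes were grown in defined keratinocyte serum-free medium, infected, then incubated 24 h with increasing extracellular drug concentrations. Response was the change in log10 CFU/mg cell protein versus the post-phagocytosis inoculum, fitted to a Hill equation with slope factor 1. Static concentration (mg/liter, total drug) was taken by graphical interpolation where CFU equalled the original inoculum.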

Staphylococcus aureus [3] = test: Antimicrobial activity against methicillin-susceptible Staphylococcus aureus ATCC 25923 infected in human keratinocytes assessed as bacterial count per mg of cell protein at high extracellular compound concentration after 24 hrs; assay type: functional
Method in brief: (§1)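 Primary human skin keratinocytes were grown in defined keratinocyte serum-free medium and infected with S. aureus to 1.5 × 10^6 to 3.0 × 10^6 CFU/mg cell protein. Cells were exposed 24 h to increasing extracellular concentrations. Response was the log10 CFU change from the postphagocytosis inoculum, fitted by a Hill equation with slope 1. Cs is the concentration giving CFU equal to the original inoculum, found by graphical interpolation.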

Staphylococcus aureus [4] = test: Antimicrobial activity against methicillin-resistant Staphylococcus aureus ATCC 33591 infected in human keratinocytes assessed as bacterial count per mg of cell protein at low extracellular compound concentration after 24 hrs; assay type: functional
Method in brief: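 Primary human skin keratinocytes were grown in defined keratinocyte serum-free medium, infected with a postphagocytosis inoculum of 1.5 × 10⁶ to 3.0 × 10⁶ CFU/mg cell protein, then exposed 24 h to increasing extracellular antibiotic concentrations. Change in log10 CFU/mg protein from the inoculum was fitted to a Hill equation with slope 1. E0 and Emax were extrapolated to infinitely low and high concentrations, in total drug mg/liter.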

Staphylococcus aureus [5] = test: Bacteriostatic activity against methicillin-susceptible Staphylococcus aureus ATCC 25923 infected in human keratinocytes assessed as change in bacterial count after 24 hrs; assay type: functional; method in brief: as §1
Staphylococcus aureus [6] = test: Antimicrobial activity against methicillin-susceptible Staphylococcus aureus ATCC 25923 infected in human keratinocytes assessed as bacterial count per mg of cell protein at low extracellular compound concentration after 24 hrs; assay type: functional; method in brief: as §1
Staphylococcus aureus [7] = test: Ratio of MIC for hospital-acquired methicillin-resistant Staphylococcus aureus ATCC 33591 by microdilution method at pH 7.4 to ratio of MIC for hospital-acquired methicillin-resistant Staphylococcus aureus ATCC 33591 by microdilution method at pH 5.5; assay type: functional
Method in brief: (§2)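 MICs were determined by broth microdilution at pH 7.4 and pH 5.5. Broth was adjusted before inoculation, and pH was confirmed maintained (±0.1 unit) at the end.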

Staphylococcus aureus [8] = test: Antimicrobial activity against methicillin-susceptible Staphylococcus aureus ATCC 25923 infected in human keratinocytes assessed as change in bacterial count after 24 hrs; assay type: functional, organism-based; settings: ATCC 25923, 24 h; method in brief: as §1
Staphylococcus aureus [9] = test: Ratio of MIC for hospital-acquired methicillin-resistant Staphylococcus aureus ATCC 33591 by microdilution method at pH 5.5 to MIC for beta-lactamase-negative methicillin-susceptible Staphylococcus aureus ATCC 25923 by microdilution method at pH 5.5; assay type: functional; method in brief: as §2
Staphylococcus aureus [10] = test: microbe, parasite or virus in culture; settings: ATCC 11632
Staphylococcus aureus [11] = test: Antimicrobial activity against hospital-acquired vancomycin-intermediate Staphylococcus aureus NRS126 obtained from bloodstream infection of patient by microdilution method at pH 5.5
Staphylococcus aureus [12] = test: Antimicrobial activity against hospital-acquired methicillin-resistant Staphylococcus aureus N4112910 obtained from nasal swap of patient by microdilution method at pH 5.5
Staphylococcus aureus [13] = test: microbe, parasite or virus in culture; settings: ATCC 25923

| Compound | fold change (FC) (Staphylococcus aureus [1]) | Activity (Staphylococcus aureus [2]) [mg/L] | log10cfu (Staphylococcus aureus [3]) | log10cfu (Staphylococcus aureus [4]) | Activity (Staphylococcus aureus [5]) [mg/L] | log10cfu (Staphylococcus aureus [6]) | fold change (FC) (Staphylococcus aureus [7]) | EC50 (Staphylococcus aureus [8]) [µg/mL] | fold change (FC) (Staphylococcus aureus [9]) | MIC (Staphylococcus aureus [10]) [µg/mL] | MIC (Staphylococcus aureus [11]) [µg/mL] | MIC (Staphylococcus aureus [12]) [µg/mL] | MIC (Staphylococcus aureus [13]) [µg/mL] |
| --- | --- | --- | --- | --- | --- | --- | --- | --- | --- | --- | --- | --- | --- |
| CO[C@@]1(NC(=O)Cc2cccs2)C(=O)N2C(C(=O)O)=C(COC(N)=O)CS[C@@H]21 [CEFOXITIN] | 4 | >200 | -0.91 | 2.36 | 1.84 | 3.06 | 512 | 0.55 (≈ 1.29 µM) | – | – | – | – | – |
| CO/N=C(\C(=O)N[C@@H]1C(=O)N2C(C(=O)O)=C(CSc3nc(=O)c(O)nn3C)CS[C@H]12)c1csc(N)n1 [CEFTRIAXONE] | 16 | >200 | -0.3 | 2.09 | 14.8 | 2.44 | 512 | 1.83 (≈ 3.3 µM) | 4 | – | – | – | – |
| CO/N=C(\C(=O)N[C@@H]1C(=O)N2C(C(=O)O)=C(COC(N)=O)CS[C@H]12)c1ccco1 [CEFUROXIME] | 16 | 200 | -0.42 | 2.75 | 0.26 | 3.23 | 128 | 0.27 (≈ 0.636 µM) | 4 | – | – | – | – |
| CC1=C(C(=O)O)N2C(=O)[C@@H](NC(=O)[C@H](N)c3ccccc3)[C@H]2SC1 [CEPHALEXIN ANHYDROUS] | 2 | – | 0.035 | 2.42 | 200 | 3.09 | 16 | 0.27 (≈ 0.777 µM) | 16 | – | – | – | – |
| CN[C@H](CC(C)C)C(=O)N[C@H]1C(=O)N[C@@H](CC(N)=O)C(=O)N[C@H]2C(=O)N[C@H]3C(=O)N[C@H](C(=O)N[C@H](C(=O)O)c4cc(O)cc(O)c4-c4cc3ccc4O)[C@H](O)c3ccc(c(Cl)c3)Oc3cc2cc(c3O[C@@H]2O[C@H](CO)[C@@H](O)[C@H](O)[C@H]2O[C@H]2C[C@](C)(N)[C@H](O)[C@H](C)O2)Oc2ccc(cc2Cl)[C@H]1O [VANCOMYCIN] | – | – | – | – | – | – | – | – | – | 0.25 (≈ 0.173 µM) | 0.25 (≈ 0.173 µM) | 0.25 (≈ 0.173 µM) | 0.25 (≈ 0.173 µM) |
